For experiment [1], the target named is Ribosomal protein S6 kinase beta-1 (Homo sapiens, UniProt P23443). Kind of experiment: Inhibition of P70S6K in human HeLa cells lysate at 2 uM pre incubated for 15 mins followed by ATP acyl phosphate probe addition and measured after 10 mins by LC-MS/MS analysis relative to control. The format is subcellular. The conditions noted are these: time 25.0 min.
For experiment [2], the target named is Mitogen-activated protein kinase 14 (Homo sapiens, UniProt Q16539). Description: Inhibition of p38a in human HeLa cells lysate at 2 uM pre incubated for 15 mins followed by ATP acyl phosphate probe addition and measured after 10 mins by LC-MS/MS analysis relative to control. The format is subcellular. The conditions noted are these: time 25.0 min.
Sequence of Mitogen-activated protein kinase 14 (Q16539 whole entry): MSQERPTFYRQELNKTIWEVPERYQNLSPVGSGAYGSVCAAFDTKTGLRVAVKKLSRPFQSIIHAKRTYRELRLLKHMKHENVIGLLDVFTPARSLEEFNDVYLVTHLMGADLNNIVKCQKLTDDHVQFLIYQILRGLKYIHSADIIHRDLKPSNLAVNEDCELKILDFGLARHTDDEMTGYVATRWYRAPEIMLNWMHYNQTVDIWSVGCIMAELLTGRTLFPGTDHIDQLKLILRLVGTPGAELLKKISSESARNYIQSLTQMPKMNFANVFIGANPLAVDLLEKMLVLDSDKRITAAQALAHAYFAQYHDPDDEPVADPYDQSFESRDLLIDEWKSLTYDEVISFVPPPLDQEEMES
For experiment [3], the target named is Serine/threonine-protein kinase 3/4 (Homo sapiens, UniProt Q13043+Q13188). Description: Inhibition of MST1/2 in human HeLa cells lysate pre incubated for 15 mins followed by ADP acyl phosphate probe addition and measured after 10 mins by LC-MS/MS analysis. It counts as subcellular.
The target in experiment [4] is T1, Serine/threonine-protein kinase tousled-like 1 (Homo sapiens) (UniProt Q9UKI8).
T1 sequence (whole entry): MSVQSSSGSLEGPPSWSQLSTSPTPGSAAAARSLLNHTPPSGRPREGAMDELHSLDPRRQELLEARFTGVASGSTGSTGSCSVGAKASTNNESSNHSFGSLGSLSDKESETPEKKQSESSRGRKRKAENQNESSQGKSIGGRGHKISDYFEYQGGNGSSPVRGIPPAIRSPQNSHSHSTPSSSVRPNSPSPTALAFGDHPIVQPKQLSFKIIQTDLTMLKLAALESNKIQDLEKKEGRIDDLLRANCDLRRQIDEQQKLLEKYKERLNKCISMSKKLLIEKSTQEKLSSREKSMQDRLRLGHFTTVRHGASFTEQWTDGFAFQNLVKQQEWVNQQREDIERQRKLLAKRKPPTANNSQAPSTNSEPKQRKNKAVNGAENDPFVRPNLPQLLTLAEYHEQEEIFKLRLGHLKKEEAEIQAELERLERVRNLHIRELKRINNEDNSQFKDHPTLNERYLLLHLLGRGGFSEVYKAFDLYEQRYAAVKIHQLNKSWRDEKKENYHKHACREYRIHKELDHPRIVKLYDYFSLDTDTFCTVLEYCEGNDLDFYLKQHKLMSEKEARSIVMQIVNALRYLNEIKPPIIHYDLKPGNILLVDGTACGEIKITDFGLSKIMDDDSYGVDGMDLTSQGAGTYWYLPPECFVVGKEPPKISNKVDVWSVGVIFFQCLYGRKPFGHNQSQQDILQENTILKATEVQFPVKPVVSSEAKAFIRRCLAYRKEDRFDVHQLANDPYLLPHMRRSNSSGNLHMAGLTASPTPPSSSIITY
Kind of experiment: Inhibition of TLK1 in human HeLa cells lysate at 2 uM pre incubated for 15 mins followed by ADP acyl phosphate probe addition and measured after 10 mins by LC-MS/MS analysis relative to control. The conditions noted are these: time 25.0 min. It counts as subcellular.

For experiment [5], the target named is Dual specificity protein kinase CLK3 (Homo sapiens, UniProt P49761). Kind of experiment: Inhibition of CLK3 in human HeLa cells lysate pre incubated for 15 mins followed by ADP acyl phosphate probe addition and measured after 10 mins by LC-MS/MS analysis. It counts as subcellular.
Sequence of Dual specificity protein kinase CLK3 (P49761 whole entry): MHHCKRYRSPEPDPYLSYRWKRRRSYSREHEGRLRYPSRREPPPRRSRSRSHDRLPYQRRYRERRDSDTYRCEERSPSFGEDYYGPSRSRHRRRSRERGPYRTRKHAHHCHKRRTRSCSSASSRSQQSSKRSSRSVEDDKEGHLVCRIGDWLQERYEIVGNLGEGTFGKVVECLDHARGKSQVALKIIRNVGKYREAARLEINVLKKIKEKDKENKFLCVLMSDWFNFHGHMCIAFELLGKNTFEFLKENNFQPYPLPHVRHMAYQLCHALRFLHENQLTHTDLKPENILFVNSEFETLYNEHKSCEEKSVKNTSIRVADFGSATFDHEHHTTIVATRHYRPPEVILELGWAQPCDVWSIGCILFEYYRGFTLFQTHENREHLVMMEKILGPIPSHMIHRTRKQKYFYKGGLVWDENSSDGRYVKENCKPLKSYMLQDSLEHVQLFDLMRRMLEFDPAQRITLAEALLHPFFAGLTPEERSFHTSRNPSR
Experiment [6] is described as follows: Inhibition of HGK/MINK/TNIK in human HeLa cells lysate at 10 uM pre incubated for 15 mins followed by ADP acyl phosphate probe addition and measured after 10 mins by LC-MS/MS analysis relative to control. The conditions noted are these: 25 min, condition cancer.
A further experiment deals with IKK epsilon/TBK1 (Homo sapiens, UniProt Q14164+Q9UHD2). Description: Inhibition of IKKE/TBK1 in human HeLa cells lysate pre incubated for 15 mins followed by ADP acyl phosphate probe addition and measured after 10 mins by LC-MS/MS analysis. It counts as subcellular.
Sequence of IKK epsilon/TBK1 (Q14164 whole entry): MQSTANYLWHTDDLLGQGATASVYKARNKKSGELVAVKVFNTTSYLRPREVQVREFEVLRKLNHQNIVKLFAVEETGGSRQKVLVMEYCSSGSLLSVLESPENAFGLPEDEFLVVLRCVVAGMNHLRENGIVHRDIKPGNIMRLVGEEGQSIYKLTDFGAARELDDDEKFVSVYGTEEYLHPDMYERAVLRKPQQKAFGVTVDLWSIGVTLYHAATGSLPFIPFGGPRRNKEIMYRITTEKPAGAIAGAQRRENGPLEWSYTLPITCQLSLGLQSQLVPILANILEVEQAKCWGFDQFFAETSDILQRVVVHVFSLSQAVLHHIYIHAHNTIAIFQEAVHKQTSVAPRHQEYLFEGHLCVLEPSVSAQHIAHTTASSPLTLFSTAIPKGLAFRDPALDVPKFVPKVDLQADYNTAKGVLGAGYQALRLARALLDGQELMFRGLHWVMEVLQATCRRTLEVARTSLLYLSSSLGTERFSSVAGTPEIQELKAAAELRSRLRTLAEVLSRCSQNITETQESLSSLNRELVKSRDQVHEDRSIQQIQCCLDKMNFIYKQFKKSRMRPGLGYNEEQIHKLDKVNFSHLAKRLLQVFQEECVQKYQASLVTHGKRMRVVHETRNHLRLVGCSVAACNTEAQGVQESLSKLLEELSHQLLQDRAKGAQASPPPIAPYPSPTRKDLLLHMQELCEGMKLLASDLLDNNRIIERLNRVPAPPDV
Sequence of IKK epsilon/TBK1 (Q9UHD2 whole entry): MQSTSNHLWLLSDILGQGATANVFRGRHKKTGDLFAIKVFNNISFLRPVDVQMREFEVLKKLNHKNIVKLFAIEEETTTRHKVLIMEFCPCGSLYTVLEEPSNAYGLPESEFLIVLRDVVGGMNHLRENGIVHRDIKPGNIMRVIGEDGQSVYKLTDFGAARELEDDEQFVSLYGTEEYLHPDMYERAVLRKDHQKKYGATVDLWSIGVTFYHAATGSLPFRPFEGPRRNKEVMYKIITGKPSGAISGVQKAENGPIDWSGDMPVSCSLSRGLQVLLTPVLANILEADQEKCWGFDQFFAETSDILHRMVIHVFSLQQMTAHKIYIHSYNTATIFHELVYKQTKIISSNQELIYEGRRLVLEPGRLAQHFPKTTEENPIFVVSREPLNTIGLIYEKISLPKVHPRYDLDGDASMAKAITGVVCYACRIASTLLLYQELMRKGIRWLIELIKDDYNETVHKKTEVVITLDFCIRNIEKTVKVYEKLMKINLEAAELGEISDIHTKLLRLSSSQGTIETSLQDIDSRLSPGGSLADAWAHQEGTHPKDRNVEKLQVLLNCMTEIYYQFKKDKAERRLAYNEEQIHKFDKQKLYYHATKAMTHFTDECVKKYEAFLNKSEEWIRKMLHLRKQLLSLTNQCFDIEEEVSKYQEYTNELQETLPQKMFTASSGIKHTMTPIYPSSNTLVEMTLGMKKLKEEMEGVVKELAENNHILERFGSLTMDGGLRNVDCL
For experiment [7], the target named is Mitogen-activated protein kinase kinase kinase 5 (Homo sapiens, UniProt Q99683). Kind of experiment: Inhibition of MAP3K5 in human HeLa cells lysate pre incubated for 15 mins followed by ATP acyl phosphate probe addition and measured after 10 mins by LC-MS/MS analysis. It counts as subcellular.
For another experiment, the system named is Lewis lung carcinoma. Kind of experiment: Antitumor activity against mouse LL2 cells allografted in C57Bl/6 mouse assessed as reduction tumor growth at 50 mg/kg, ip administered on day 10 post implantation measured after 17 days. It counts as functional, organism-based. The conditions noted are these: time 7.0 day. An outline of the steps: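 LL/2 cells (1×10^6, in DMEM) were injected s.c. into the right flank of 6-week-old C57Bl/6 mice on day 0. Dosing was 50 mg/kg i.p. twice daily, starting on day 1, 7 or 10 and continuing to day 17; controls received carrier. 6 mice per treated group. Tumors were measured every 2–3 days.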

Experiment [8] has as its target Dual specificity mitogen-activated protein kinase kinase 1 (Homo sapiens, UniProt Q02750). Description: Inhibition of MAP2K1 in human HeLa cells lysate at 10 uM pre incubated for 15 mins followed by ATP acyl phosphate probe addition and measured after 10 mins by LC-MS/MS analysis relative to control. It counts as subcellular. The conditions noted are these: time 25.0 min.

Experiment [9] concerns the target Mitogen-activated protein kinase kinase kinase 11 (Homo sapiens, UniProt Q16584). Kind of experiment: Inhibition of MLK3 in human HeLa cells lysate at 50 uM pre incubated for 15 mins followed by ATP acyl phosphate probe addition and measured after 10 mins by LC-MS/MS analysis relative to control. It counts as subcellular. The conditions noted are these: time 25.0 min.

Experiment [10] addresses Phosphatidylinositol 4-kinase beta (Homo sapiens, UniProt Q9UBF8). Kind of experiment: Inhibition of PIK4CB in human HeLa cells lysate pre incubated for 15 mins followed by ADP acyl phosphate probe addition and measured after 10 mins by LC-MS/MS analysis. The format is subcellular.
Experiment [11] has as its target Calcium/calmodulin-dependent protein kinase type 1D (Homo sapiens, UniProt Q8IU85). Kind of experiment: Inhibition of CAMK1d in human HeLa cells lysate at 50 uM pre incubated for 15 mins followed by ATP acyl phosphate probe addition and measured after 10 mins by LC-MS/MS analysis relative to control. It counts as subcellular. The conditions noted are these: time 25.0 min. An outline of the steps:
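KiNativ-type profiling in HeLa lysate (5 mg/mL total protein). Lysate preincubated 15 min with inhibitor at 50, 10, 2, 0.8 or 0 μM, then ATP or ADP acylphosphate probe added (5 μM final) for 10 min. Reaction stopped with urea and analysed by targeted MS, using up to four fragment ions per kinase peptide-probe conjugate. % inhibition calculated against untreated lysate. Duplicate reactions.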

Experiment [12] deals with T2, Dual specificity mitogen-activated protein kinase kinase 3 (Homo sapiens) (UniProt P46734).
T2 sequence (whole entry): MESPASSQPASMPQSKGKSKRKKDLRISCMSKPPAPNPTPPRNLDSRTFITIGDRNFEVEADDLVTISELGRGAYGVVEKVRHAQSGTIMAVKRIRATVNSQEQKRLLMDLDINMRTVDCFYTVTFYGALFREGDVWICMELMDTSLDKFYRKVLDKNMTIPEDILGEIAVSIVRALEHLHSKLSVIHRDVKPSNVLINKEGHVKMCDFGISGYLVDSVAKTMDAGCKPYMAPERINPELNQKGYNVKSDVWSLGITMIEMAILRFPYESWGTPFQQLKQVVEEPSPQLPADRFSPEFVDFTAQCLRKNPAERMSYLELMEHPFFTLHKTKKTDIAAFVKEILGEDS
Description: Inhibition of MAP2K3 in human HeLa cells lysate at 2 uM pre incubated for 15 mins followed by ATP acyl phosphate probe addition and measured after 10 mins by LC-MS/MS analysis relative to control. The format is subcellular. The conditions noted are these: time 25.0 min.

Each structure is given as a SMILES string. The source made the active and inactive calls. The rule behind the calls is not given here. Bounds are passed on as bounds.

Sequence of Calcium/calmodulin-dependent protein kinase type 1D (Q8IU85 whole entry, looked up, the tested form may be a part): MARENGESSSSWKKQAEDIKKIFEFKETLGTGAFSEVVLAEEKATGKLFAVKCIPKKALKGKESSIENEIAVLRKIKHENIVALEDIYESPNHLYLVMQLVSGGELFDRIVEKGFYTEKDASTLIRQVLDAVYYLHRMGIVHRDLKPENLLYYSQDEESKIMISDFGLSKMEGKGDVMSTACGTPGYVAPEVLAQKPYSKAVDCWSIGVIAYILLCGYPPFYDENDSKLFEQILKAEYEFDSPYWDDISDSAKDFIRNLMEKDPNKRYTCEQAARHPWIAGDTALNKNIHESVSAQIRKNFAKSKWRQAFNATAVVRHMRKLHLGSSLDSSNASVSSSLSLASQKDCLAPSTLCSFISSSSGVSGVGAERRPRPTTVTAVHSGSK
Sequence of Phosphatidylinositol 4-kinase beta (Q9UBF8 whole entry): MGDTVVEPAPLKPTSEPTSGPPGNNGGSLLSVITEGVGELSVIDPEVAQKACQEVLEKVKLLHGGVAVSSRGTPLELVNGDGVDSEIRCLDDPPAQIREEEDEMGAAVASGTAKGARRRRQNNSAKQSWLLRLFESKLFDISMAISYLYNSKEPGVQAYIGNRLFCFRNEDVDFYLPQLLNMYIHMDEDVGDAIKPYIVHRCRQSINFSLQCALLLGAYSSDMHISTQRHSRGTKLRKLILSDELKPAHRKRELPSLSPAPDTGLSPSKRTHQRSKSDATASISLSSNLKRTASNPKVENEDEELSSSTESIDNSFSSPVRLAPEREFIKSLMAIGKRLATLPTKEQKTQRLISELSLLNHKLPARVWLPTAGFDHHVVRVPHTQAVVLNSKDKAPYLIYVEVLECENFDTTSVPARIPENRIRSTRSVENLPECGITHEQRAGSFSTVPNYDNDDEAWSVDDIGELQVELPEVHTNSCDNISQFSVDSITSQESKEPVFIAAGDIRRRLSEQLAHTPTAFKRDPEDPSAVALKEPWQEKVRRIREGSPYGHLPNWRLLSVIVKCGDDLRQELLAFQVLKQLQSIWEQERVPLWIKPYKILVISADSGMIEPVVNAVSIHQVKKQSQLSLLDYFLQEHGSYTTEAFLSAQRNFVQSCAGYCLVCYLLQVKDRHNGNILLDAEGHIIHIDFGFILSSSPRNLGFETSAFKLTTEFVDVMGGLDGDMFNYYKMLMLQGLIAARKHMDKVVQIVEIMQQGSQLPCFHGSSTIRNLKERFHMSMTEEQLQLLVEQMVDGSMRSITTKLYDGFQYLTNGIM
Sequence of Mitogen-activated protein kinase kinase kinase 11 (Q16584 whole entry, looked up): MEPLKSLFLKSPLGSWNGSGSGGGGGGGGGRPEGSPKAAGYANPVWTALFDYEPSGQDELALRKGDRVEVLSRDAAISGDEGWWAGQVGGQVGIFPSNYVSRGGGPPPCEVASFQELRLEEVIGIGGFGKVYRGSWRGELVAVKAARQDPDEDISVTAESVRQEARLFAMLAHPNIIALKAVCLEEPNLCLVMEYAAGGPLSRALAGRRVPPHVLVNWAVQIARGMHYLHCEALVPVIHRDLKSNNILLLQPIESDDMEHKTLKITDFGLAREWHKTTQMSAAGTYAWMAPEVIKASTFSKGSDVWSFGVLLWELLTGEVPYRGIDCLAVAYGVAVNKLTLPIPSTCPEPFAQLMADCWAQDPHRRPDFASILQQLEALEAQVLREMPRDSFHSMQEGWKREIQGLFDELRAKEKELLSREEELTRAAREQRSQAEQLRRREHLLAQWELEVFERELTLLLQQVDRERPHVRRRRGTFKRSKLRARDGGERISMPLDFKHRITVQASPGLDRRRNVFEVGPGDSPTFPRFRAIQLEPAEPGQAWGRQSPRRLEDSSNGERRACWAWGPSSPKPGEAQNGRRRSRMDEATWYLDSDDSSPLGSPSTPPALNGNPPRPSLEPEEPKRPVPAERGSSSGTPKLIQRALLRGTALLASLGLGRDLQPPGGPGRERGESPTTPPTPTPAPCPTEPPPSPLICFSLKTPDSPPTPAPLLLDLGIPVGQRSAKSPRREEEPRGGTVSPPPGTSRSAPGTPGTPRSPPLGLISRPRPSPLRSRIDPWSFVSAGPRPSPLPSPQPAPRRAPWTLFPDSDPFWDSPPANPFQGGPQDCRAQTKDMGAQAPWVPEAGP
Sequence of Ribosomal protein S6 kinase beta-1 (P23443 whole entry, looked up): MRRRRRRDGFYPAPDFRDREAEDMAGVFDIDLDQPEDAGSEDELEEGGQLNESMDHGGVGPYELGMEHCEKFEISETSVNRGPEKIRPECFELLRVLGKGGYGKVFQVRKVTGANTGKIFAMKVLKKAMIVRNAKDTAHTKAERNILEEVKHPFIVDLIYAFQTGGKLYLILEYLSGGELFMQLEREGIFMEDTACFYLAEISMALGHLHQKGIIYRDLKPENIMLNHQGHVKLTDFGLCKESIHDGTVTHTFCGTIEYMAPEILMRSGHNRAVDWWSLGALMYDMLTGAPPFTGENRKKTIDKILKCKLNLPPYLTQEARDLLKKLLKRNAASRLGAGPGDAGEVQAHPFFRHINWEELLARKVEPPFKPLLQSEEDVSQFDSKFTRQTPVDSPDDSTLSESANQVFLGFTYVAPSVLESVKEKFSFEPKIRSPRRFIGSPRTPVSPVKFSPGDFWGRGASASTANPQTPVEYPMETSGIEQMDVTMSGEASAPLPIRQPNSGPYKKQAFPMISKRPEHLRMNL

On to `CCOc1cc(N2CCC(O)CC2)ccc1Nc1ncc2c(n1)N(C)c1ccccc1C(=O)N2C`, for which the inhibition was 7% in experiment [1]; 3.8% in experiment [2]; 7.3% in experiment [4]; -1.9% in [8]; -7.8% in experiment [9]; -3.1% in [11]. The inhibition in [12] was found to be 13.5%. In addition, the IC50 (in experiment [3]; in experiment [5]; against IKK epsilon/TBK1; in experiment [7]; in experiment [10]) was above 50 µM throughout. The inhibition at 10 µM in [6] is -25.3%. In addition, the outcome in the experiment with Lewis lung carcinoma was Active.
